Shown are actives, neighbours in structure and some others; about 2% of the full set was active somewhere.
M1 PAM = potentiates human M1 receptor response to acetylcholine; 360,000 tested, 0.088% active; CHO-K1 hM1, Fluo-8 calcium fluorescence, ACh EC20; 0% = ACh EC20, 100% = maximal ACh; AID 588819; P11229; activation, % at 3 µM; in the data active = activation above about 19%, passing the limit was not always enough
CHRM5 PAM = positive allosteric modulators of human muscarinic M5 receptor. activation, % at 3 µM. 360,000 tested, 0.3% active. CHO-K1 hM5, Fluo-8 calcium, ACh EC20 PAM; 0% = ACh EC20, 100% = ACh EC100. AID 624038;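 active = activation above the run cutoff, the mean activation of all test compounds plus 3 SD, cut at about 18% in these data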
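Measured by: Fluo-8 calcium fluorescence; material: human M5 receptor in CHO-K1 cells; schedule: Post-acetylcholine fluorescence recording 140 s; benchmarks: low control EC20 acetylcholine (0%), high control EC100 acetylcholine (100%); read-out: Max/basal fluorescence ratio as % of EC20–EC100 ACh window; compound: single dose, 3 µM nominal final test concentration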
M1 ag = human M1 muscarinic receptor agonism; P11229; CHO-K1 hM1, Fluo-8 calcium fluorescence, agonist mode; 0% DMSO, 100% acetylcholine EC100; activation, % at 3 µM; 360,000 tested, 0.33% active; AID 588814;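 active = activation above the run's mean compound activation plus 3 SD, cut at about 16% in these data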;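 also: peak over basal fluorescence ratio within a 140 s kinetic read after compound addition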
M5 antag = CHRM5 antagonism in calcium assay. inhibition, % at 3 µM. P08912. 360,000 tested, 0.59% active. CHO-hM5 cells, Fluo-8 calcium fluorescence, ACh EC80;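 active = inhibition above a per-plate cutoff, the mean of that plate's test compounds plus 3 SD, cut at about 27% in these data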
M5 ag = agonists of human muscarinic M5 receptor (CHRM5); activation, % at 3 µM; AID 624037; P08912; 360,000 tested, 0.19% active; CHO-K1 hM5 cells, Fluo-8 calcium fluorescence; 0% DMSO wells, 100% maximal acetylcholine response;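 active = activation above the run's mean over test compounds plus 3 SD, cut at about 23% in these data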;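 also: signal is peak over basal fluorescence ratio across the kinetic read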
M1 antag = antagonists of human M1 muscarinic receptor; inhibition, % at 3 µM; CHO-K1 hM1, Fluo-8 calcium fluorescence, ACh EC80 antagonist; 360,000 tested, 1.3% active; AID 588852;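 active = percent inhibition above its own plate's cutoff, namely the mean of that plate's compound wells plus 3 SD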;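 also: peak over basal fluorescence ratio during 140 s after agonist addition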
Numbers stand for hits; 0 = inactive; - = no result shown.

SMILES	M1 PAM	CHRM5 PAM	M1 ag	M5 antag	M5 ag	M1 antag
CCC/C=N/O	0	0	0	0	0	0
CC(Oc1ccc(-c2ccccc2)cc1)C(=O)O (centres undefined)	0	18	0	0	0	0
CCCCCCCCCCCCCCCC[N+](C)(C)C	0	0	0	38	0	0
CCN(CC)P(=S)(c1c(C)nc2ccccn12)c1c(C)nc2ccccn12	0	0	0	0	0	0
CC(C)(C)C(=O)OC[N+](C)(C)CCOC(=O)C(O)(c1ccccc1)C1CCCC1 (centres undefined)	0	0	0	99	0	98
COC(=O)C1=C(c2ccc(S(C)(=O)=O)cc2)C[C@@H]2CC[C@H]1N2C(=O)NCc1cccc2ccccc12	0	0	0	0	0	0
CN(C(=O)Cc1ccc2c(c1)OCO2)C1CCCN(Cc2ccccc2F)C1 (centres undefined)	0	0	0	0	0	46
O=C(C(=O)N1CCOCC1)c1cn(Cc2ccccc2)c2ccccc12	0	0	0	0	0	0
C[N+]1(C)[C@@H]2CC[C@H]1CC(OC(=O)C(CO)c1ccccc1)C2 (some centres undefined)	0	0	0	99	0	99
Cc1ccc(-c2cc(-c3ccc(C)cc3)[n+](-c3ccccc3)c(-c3ccc(C)cc3)c2)cc1	0	0	0	31	0	51
O=C(c1ccc(Cl)cc1)C1CCCN(Cc2ccc3c(c2)OCCO3)C1 (centres undefined)	0	0	0	0	0	0
CN1CCC(O)(c2ccc(Cl)cc2)C(C(=O)c2ccc(Cl)cc2)C1 (centres undefined)	0	0	0	0	0	30
Cc1ccc(C(O)(c2ccc(C)c(C)c2)C2CN3CCC2CC3)cc1C (centres undefined)	0	0	0	0	0	0
CCOC(=O)[C@]12Cc3ccccc3[C@H]1N(CCC(=O)OC)C(=O)c1cc(OC)ccc12	-	0	-	0	0	-
CCOP(=O)(Cc1cc(C(C)=O)c(C)o1)OCC	0	0	0	0	0	0
O=c1[nH]c2ccccc2n1C1CCN(C(c2ccccc2OC(F)(F)F)c2nnnn2-c2ccc3c(c2)OCCO3)CC1 (centres undefined)	0	0	0	0	0	0
CC[N+]12CCC(CC1)C(C(O)(c1ccccc1)c1ccccc1)C2 (centres undefined)	0	0	0	86	0	98
O=C(O)C(O)(c1ccccc1)C1CCCC1 (centres undefined)	0	0	0	0	0	0
Cc1ccc2c(c1)C1CN(C)CCC1N2C(=O)c1cccs1 (centres undefined)	0	0	0	0	0	0
CN1C(=O)CN=C(c2ccc[nH]2)c2cc(Cl)ccc21 (tested in a mixture with another compound)	0	0	0	0	0	0
COc1ccc(CNCCc2c(C)[nH]c3ccc(OC(F)(F)F)cc23)c(OC)c1	0	0	0	32	0	0
CC(C)[N+]12CCC(CC1)C(C(O)(c1ccccc1)c1ccccc1)C2 (centres undefined)	0	0	0	43	0	93
Cc1[nH]c2ccccc2c1CCN	0	19	0	0	0	0
Cc1c(N=Nc2c(O)n(Cc3ccccc3)c(=O)[nH]c2=O)c(=O)n(-c2ccccc2)n1C	0	0	0	0	0	0
CC1CCCCN1C(=O)Cn1cc(C=C2C(=O)N(C)C(=O)N(C)C2=O)c2ccccc21 (centres undefined)	0	0	0	0	0	0
COc1ccccc1OCC#CCN1CCCCCC1	0	0	0	0	0	33
Fc1ccccc1CNC1CN2CCC1CC2 (centres undefined)	0	0	0	0	0	45
N=C1c2ccccc2CN1c1ccc(F)c([N+](=O)[O-])c1	0	0	0	0	0	0
CN(C)C(CNC(=O)Cc1c(Cl)cccc1Cl)c1ccccc1 (centres undefined)	0	0	0	41	0	96
